# Reference: PubChem BioAssay AID623869 (Vanderbilt High Throughput Screening Facility, 2012)
# Hit rate of the full screen: of about 2,100 compounds, about 75 (4%) were called active.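 The calls were made as follows: active = calcium fluorescence trace judged by eye to show a response, as agonist, enhancer of the glutamate response, or inhibitor; inactive = trace judged by eye to show no response.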 The list comes from a sample in which actives are over-represented; it also holds similar structures and randomly drawn compounds.
# Target: Metabotropic glutamate receptor 8 (Rattus norvegicus) (UniProt P70579)
# Test: mGlu8-mediated intracellular calcium response modulators – cell-based, HEK293 rmGlu8, Gqi9 chimera, Fluo-4 calcium, counter-screen for GIRK activator project, confirmation (AID 623869)
# Conditions: HEK293 rmGlu8/Gqi9 calcium flux, Fluo-4 fluorescence; glutamate at EC20 added after compound
# How it was run: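 Material: rat mGlu8 HEK-293 cells with transient Gqi9; medium: HEPES-buffered HBSS, pH 7.4; reagent: EC20 glutamate; dosing: one dose, 20 µM addition solution, 0.2% DMSO; incubation: compound 4 min before glutamate, then 2 min recording; measured by: Fluo-4 calcium fluorescence, 1 Hz; evaluation: F/F0 fluorescence traces judged visually for each well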
# Sequence of Metabotropic glutamate receptor 8 (Rattus norvegicus) (P70579 whole entry, looked up): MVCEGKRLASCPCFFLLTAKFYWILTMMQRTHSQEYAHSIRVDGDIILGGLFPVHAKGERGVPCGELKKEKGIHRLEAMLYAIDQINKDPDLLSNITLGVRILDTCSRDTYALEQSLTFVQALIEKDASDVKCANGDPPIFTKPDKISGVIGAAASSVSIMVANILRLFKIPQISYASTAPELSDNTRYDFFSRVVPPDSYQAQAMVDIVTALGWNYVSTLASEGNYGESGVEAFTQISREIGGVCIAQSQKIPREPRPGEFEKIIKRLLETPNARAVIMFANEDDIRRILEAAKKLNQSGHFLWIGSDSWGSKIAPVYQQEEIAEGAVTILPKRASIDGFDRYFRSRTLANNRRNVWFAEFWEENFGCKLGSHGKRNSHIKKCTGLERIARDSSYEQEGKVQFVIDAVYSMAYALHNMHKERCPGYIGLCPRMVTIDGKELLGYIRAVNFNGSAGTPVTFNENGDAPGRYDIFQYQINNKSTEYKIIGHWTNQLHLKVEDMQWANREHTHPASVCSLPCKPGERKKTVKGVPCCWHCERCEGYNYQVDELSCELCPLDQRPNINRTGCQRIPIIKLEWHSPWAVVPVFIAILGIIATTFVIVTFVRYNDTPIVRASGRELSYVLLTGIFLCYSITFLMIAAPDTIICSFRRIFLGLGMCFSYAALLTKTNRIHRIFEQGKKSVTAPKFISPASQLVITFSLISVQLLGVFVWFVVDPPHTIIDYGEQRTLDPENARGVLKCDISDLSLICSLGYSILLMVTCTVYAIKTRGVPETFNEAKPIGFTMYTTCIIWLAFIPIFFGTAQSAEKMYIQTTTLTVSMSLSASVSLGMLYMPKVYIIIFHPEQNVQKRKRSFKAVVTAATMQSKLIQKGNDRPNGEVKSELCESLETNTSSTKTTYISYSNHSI
row,Structure (SMILES),outcome
1,Cc1cccc(C(=O)NC(=S)NNC(=O)c2ccc(Cl)cc2)c1,active; 1
2,CCc1ccc2c(c1)c(N=NC1=NC(=O)CS1)c(O)n2C,inactive; 0
3,O=C(NC(=S)NCCc1ccccc1)c1ccco1,inactive; 0
4,O=C(NC(=S)N(Cc1ccccc1)Cc1ccccc1)c1ccccc1F,inactive; 0
5,CCN(c1ccccc1)S(=O)(=O)c1ccc(NC(=S)NC(=O)c2ccc(Br)o2)cc1,inactive; 0
6,Cc1ccnc(NC(=S)NC(=O)c2cccs2)c1,inactive; 0
7,O=C(NC(=S)N1CCN(c2ccc(C(F)(F)F)cc2[N+](=O)[O-])CC1)c1cccs1,inactive; 0
8,Cc1cccc(C(=O)CC(=O)c2cc(Cl)ccc2O)c1,inactive; 0
9,O=S(=O)(c1ccc(-c2nnc(SCc3nnc(-c4ccccc4)o3)o2)cc1)N1CCCC1,inactive; 0
10,COc1ccc(NC(=O)C(=O)NNC(=O)c2cccs2)cc1,inactive; 0
11,Cc1cccc(NC(=S)NC(=O)c2ccco2)n1,inactive; 0
12,CC(C)(C)C(=O)NC(=S)NNC(=O)c1sc2ccccc2c1Cl,active; 1
13,S=c1[nH]nc(-c2cc3c(s2)-c2ccccc2CC3)o1,active; -1
14,O=C(COc1ccccc1Cl)NC(=S)N1CCc2ccccc21,inactive; 0
15,COC(=O)c1ccc(CSc2ccc3nnc(-c4ccccc4)n3n2)o1,active; 2
16,O=C(NC(=S)N1CCN(c2ccc(Cl)cc2[N+](=O)[O-])CC1)c1ccco1,inactive; 0
17,O=C(NC(=S)N1CCCc2ccccc21)c1ccc(Br)cc1,inactive; 0
18,Cc1cccc(NC(=O)NC(=S)NC(=O)c2ccccc2)c1,inactive; 0
19,CCCc1cc(-c2n[nH]c(=S)n2C(C)c2ccccc2)cs1 (configuration not stated),inactive; 0
20,Fc1cccc2sc(Nc3nnc(-c4ccco4)o3)nc12,inactive; 0
21,O=C1CN(C(=O)CSc2nc3cc(Cl)ccc3c(=O)n2Cc2ccccc2)c2ccccc2N1,inactive; 0
22,O=C(c1ccco1)N1CCN(C(=O)c2cnn3c2NC(c2cccs2)CC3C(F)(F)F)CC1 (configuration not stated),inactive; 0
